Source: ChEMBL document CHEMBL1156663, “11-Hydroxymonocerin from the plant endophytic fungus Exserohilum rostratum” (J Nat Prod, 2008)

How the values were obtained:
CHAGO = assay: Cytotoxicity against human CHAGO cells at 20 ug/mL by MTT assay; assay type: functional, cell-based
KATO3 = assay: Cytotoxicity against human KATO3 cells at 20 ug/mL by MTT assay; assay type: functional, cell-based
HepG2 = assay: Cytotoxicity against human HepG2 cells at 20 ug/mL by MTT assay; assay type: functional, cell-based
Plasmodium falciparum = assay: Antimalarial activity against multidrug-resistant Plasmodium falciparum K1; assay type: functional, organism-based
Method in brief: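 In vitro microculture radioisotope assay against P. falciparum K1 (multidrug-resistant), parasites maintained in continuous culture; IC50 determined, dihydroartemisinin run as positive control.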

SW-620 = assay: Cytotoxicity against human SW620 cells at 20 ug/mL by MTT assay; assay type: functional, cell-based
BT-474 = assay: Cytotoxicity against human BT474 cells at 20 ug/mL by MTT assay; assay type: functional, cell-based

Structure (SMILES): CC[C@@H](O)[C@@H]1C[C@@H]2OC(=O)c3c(cc(OC)c(OC)c3O)[C@@H]2O1
- Activity (CHAGO): Not toxic
- Activity (KATO3): Not toxic
- Activity (HepG2): Not toxic
- IC50 (Plasmodium falciparum): 7.7 µM
- Activity (SW-620): Not toxic
- Activity (BT-474): Not toxic

Structure (SMILES): CC[C@@H](OC(C)=O)[C@@H]1C[C@@H]2OC(=O)c3c(cc(OC)c(OC)c3OC(C)=O)[C@@H]2O1
- Activity (CHAGO): Not toxic
- Activity (KATO3): Not toxic
- Activity (HepG2): Not toxic
- IC50 (Plasmodium falciparum): 9.1 µM
- Activity (SW-620): Not toxic
- Activity (BT-474): Not toxic

Structure (SMILES): CCC[C@H]1C[C@H]2OC(=O)c3c(cc(OC)c(OC)c3O)[C@H]2O1 [MONOCERIN]
- Activity (CHAGO): Not toxic
- Activity (KATO3): Not toxic
- Activity (HepG2): Not toxic
- IC50 (Plasmodium falciparum): 0.68 µM
- Activity (SW-620): Not toxic
- Activity (BT-474): Not toxic

Structure (SMILES): CCC[C@@H]1C[C@@H]2OC(=O)c3c(cc(OC)c(OC)c3OC(C)=O)[C@@H]2O1
- Activity (CHAGO): Not toxic
- Activity (KATO3): Not toxic
- Activity (HepG2): Not toxic
- IC50 (Plasmodium falciparum): 0.82 µM
- Activity (SW-620): Not toxic
- Activity (BT-474): Not toxic
